ChEMBL document CHEMBL3272275, “Synthesis and antiinflammatory activity of some 1,2,3- and 1,2,4-triazolepropionic acids” (J Med Chem, 1978)

Tests used:
Rattus norvegicus [1] = test: Antiinflammatory activity against carrageenan/Evans blue dye-induced pleural effusion rat model assessed as reduction in pleural fluid volume at 0.4 mmol/kg, po administered 1 hr prior challenge measured 6 hrs post challenge relative to control; type: functional; set-up: scale not given: the % may be the effect or the level left
How it was run: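 Oral dosing at 0.4 mmol/kg to groups of six rats, 1 h before intrapleural carrageenan plus Evans blue dye. Rats killed 6 h after the irritants and pleural fluid volume measured. Value is percent reduction in fluid volume relative to untreated controls.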

Rattus norvegicus [2] = test: Antiinflammatory activity in Freund's adjuvant-induced Lewis rat arthritis model assessed as reduction of paw volume at 0.2 mmol/kg, po qd administered on day 0 to day 21 of adjuvant challenge measured on day 7 by plethysmometry relative to control; type: functional; set-up: scale not given: the % may be the effect or the level left
Rattus norvegicus [3] = test: Antiinflammatory activity in Freund's adjuvant-induced Lewis rat arthritis model assessed as reduction of paw volume at 0.2 mmol/kg, po qd administered on day 0 to day 21 of adjuvant challenge measured on day 21 by plethysmometry relative to control; type: functional; set-up: scale not given: the % may be the effect or the level left
How it was run: (§1)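 Male Lewis rats (125-150 g) given an intradermal injection of 0.05 mL of 0.65% Mycobacterium tuberculosis suspension in Freund's adjuvant into the right hind plantar surface on day 0. Negative controls received mineral oil only. Dosing once daily by gavage, groups of six, days 0-21. Injected and uninjected hind-foot volume change over days 0-21 measured plethysmographically. Value is percent reduction relative to controls.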

Rattus norvegicus [4] = test: […] in Freund's adjuvant-induced Lewis rat arthritis model assessed as reduction of uninjected paw volume at 0.2 mmol/kg, po qd administered on day 0 to day 21 of adjuvant challenge measured on day 21 by plethysmometry relative to control; type: organism-based; set-up: scale not given: the % may be the effect or the level left; settings: in vivo; how it was run: as §1
Rattus norvegicus [5] = test: Antiinflammatory activity against carrageenan/Evans blue dye-induced pleural effusion rat model assessed as reduction in pleural fluid volume at 0.4 mmol/kg, po administered 1 hr prior challenge measured 6 hrs post challenge relative to phenylbutazone; type: functional
Rattus norvegicus [6] = test: Antiinflammatory activity in Freund's adjuvant-induced Lewis rat arthritis model assessed as reduction of paw volume at 72 mg/kg, po qd administered on day 0 to day 21 of adjuvant challenge measured on day 7 by plethysmometry relative to control; type: functional; set-up: scale not given: the % may be the effect or the level left
Rattus norvegicus [7] = test: […] in Freund's adjuvant-induced Lewis rat arthritis model assessed as reduction of uninjected paw volume at 72 mg/kg, po qd administered on day 0 to day 21 of adjuvant challenge measured on day 21 by plethysmometry relative to control; type: organism-based; set-up: dose 72 mg/kg, route oral; scale not given: the % may be the effect or the level left; settings: in vivo; how it was run: as §1
Rattus norvegicus [8] = test: Antiinflammatory activity against carrageenan/Evans blue dye-induced pleural effusion rat model assessed as reduction in pleural fluid volume at 0.83 mmol/kg, po administered 1 hr prior challenge measured 6 hrs post challenge relative to control; type: functional; set-up: scale not given: the % may be the effect or the level left
Rattus norvegicus [9] = test: Antiinflammatory activity in Freund's adjuvant-induced Lewis rat arthritis model assessed as reduction of paw volume at 72 mg/kg, po qd administered on day 0 to day 21 of adjuvant challenge measured on day 21 by plethysmometry relative to control; type: functional; set-up: scale not given: the % may be the effect or the level left; how it was run: as §1

Row | Compound | Activity (Rattus norvegicus [1]) [%] | Activity (Rattus norvegicus [2]) [%] | Activity (Rattus norvegicus [3]) [%] | Activity (Rattus norvegicus [4]) [%] | fold change (FC) (Rattus norvegicus [5]) | Activity (Rattus norvegicus [6]) [%] | Activity (Rattus norvegicus [7]) [%] | Activity (Rattus norvegicus [8]) [%] | Activity (Rattus norvegicus [9]) [%]
1 | CCOc1cccc(-c2cn(CCC(=O)O)nn2)c1 | 0.6 | 0.4 | -9 | -28 |  |  |  |  | 
2 | O=C(O)CCn1cnc(-c2ccccc2)n1 | -3.7 | 4.4 | 8.6 | 10 |  |  |  |  | 
3 | O=C(O)CCn1nnc(-c2ccccc2)n1 |  |  |  |  | 0.9 |  |  |  | 
4 | Cc1cccc(-c2n[nH]c(CCC(=O)O)n2)c1 | -3 |  |  |  |  |  |  |  | 
5 | O=C(O)Cn1ncc(-c2ccccc2)n1 | -5 | -17 | -9 | 45 |  |  |  |  | 
6 | O=C(O)CCn1cc(-c2ccccc2)nn1 | 0 | 8.9 | 2.2 | -12 |  |  |  |  | 
7 | O=C(O)CCc1cn(-c2ccccc2)nn1 | 1.6 | 2.3 | -1.6 | -3.2 |  |  |  |  | 
8 | O=C(O)CCn1cnc(-c2cccc(Br)c2)n1 | 8.9 | 6.2 | 0.1 | 16 |  |  |  |  | 
9 | O=C(O)/C=C/c1cnn(-c2cccc(Br)c2)n1 | 20 | 12 | 14 | 16 |  |  |  |  | 
10 | O=C(O)CCc1cnn(-c2ccccc2)n1 | 28 | 9.1 | 24 | 36 |  |  |  |  | 
11 | CC(=O)Nc1cccc(-c2cn(CCC(=O)O)nn2)c1 | 9.9 | 1.7 | 20 | -19 |  |  |  |  | 
12 | O=C(O)CCn1ncc(-c2cc(Cl)cc(Cl)c2)n1 | 0 | 35 | 33 | 38 |  |  |  |  | 
13 | Cc1cccc(-c2cn(CCC(=O)O)nn2)c1 | 0 | 10 | -7.8 | 22 |  |  |  |  | 
14 | O=C(O)CCn1nc(-c2ccccc2)c(-c2ccccc2)n1 | 26 | 21 | 23 | 34 |  |  |  |  | 
15 | Cl.O=C(O)CCn1ncc(-c2cccnc2)n1 | -1.3 |  |  |  |  |  |  |  | 
16 | O=C(O)CCCn1ncc(-c2ccccc2)n1 | 13 | -1.8 | 14 | 1.4 |  |  |  |  | 
17 | O=C(O)CCc1nc(-c2cccc(Br)c2)n[nH]1 | -9 | -13 | -1.2 | 30 |  |  |  |  | 
18 | O=C(O)CCn1cc(-c2cccc(Br)c2)nn1 | 11 | 0 | 7.2 | 23 |  |  |  |  | 
19 | CC(=O)Nc1cccc(-c2cnn(CCC(=O)O)n2)c1 | -3.2 | 8.1 | -0.1 | -24 |  |  |  |  | 
20 | Cc1nn(CCC(=O)O)nc1-c1ccccc1 | 17 |  |  |  |  |  |  |  | 
21 | O=C(O)CCn1ncc(-c2cccc(Br)c2)n1 | 29 | 19 | 30 | 25 |  |  |  |  | 
22 | O=C(O)CCn1ncc(-c2cccc(Cl)c2)n1 | 19 | 28 | 42 | 26 |  |  |  |  | 
23 | O=C(O)CCc1cnn(-c2cccc(Br)c2)n1 | 14 | 14 | 35 | 39 |  |  |  |  | 
24 | O=C(O)CCn1ncc(-c2ccccc2)n1 | 42 | 36 | 57 | 63 |  |  |  |  | 

Row | Compound | Activity (Rattus norvegicus [1]) [%] | Activity (Rattus norvegicus [2]) [%] | Activity (Rattus norvegicus [3]) [%] | Activity (Rattus norvegicus [4]) [%] | fold change (FC) (Rattus norvegicus [5]) | Activity (Rattus norvegicus [6]) [%] | Activity (Rattus norvegicus [7]) [%] | Activity (Rattus norvegicus [8]) [%] | Activity (Rattus norvegicus [9]) [%]
25 | CN(C)c1nn(CCC(=O)[O-])nc1-c1ccccc1.[Na+] | 0 |  |  |  |  |  |  |  | 
26 | Cc1cccc(-c2ncn(CC(=O)O)n2)c1 | 3 | 0.2 | -6 | -13 |  |  |  |  | 
27 | O=C(O)CCc1ncn(-c2cccc(Cl)c2)n1 | 7.5 |  |  |  |  |  |  |  | 
28 | Nc1cccc(-c2cn(CCC(=O)O)nn2)c1 | 1.4 | 2.8 | 14 | -6.7 |  |  |  |  | 
29 | Cc1cccc(-c2ncn(CCC(=O)O)n2)c1 | -3.2 | -5.1 | 7.1 | 50 |  |  |  |  | 
30 | O=C(O)CCn1cnc(-c2cccc(Cl)c2)n1 | 1.1 | 3 | 11 | 14 |  |  |  |  | 
31 | O=C(O)CCc1ncn(-c2cc(Cl)cc(Cl)c2)n1 | 5.2 | 23 | 30 | 71 |  |  |  |  | 
32 | O=C(O)CCc1nc(-c2ccccc2)n[nH]1 | -1.7 | 9.1 | 4.2 | 30 |  |  |  |  | 
33 | O=C(O)CCn1cc(-c2cccc(F)c2)nn1 | 1.7 | -9.9 | -10 | 1.6 |  |  |  |  | 
34 | O=C(O)CCc1cnn(-c2cccc(Cl)c2)n1 | 33 | 13 | 32 | 11 |  |  |  |  | 
35 | O=C(O)CCn1cc(-c2cccnc2)nn1 | 5.1 | 9.3 | 18 | -30 |  |  |  |  | 
36 | O=C(O)/C=C/c1cnn(-c2cccc(Cl)c2)n1 | 18 |  |  |  |  |  |  |  | 
37 | CC(=O)c1nn(CCC(=O)O)nc1-c1ccccc1 | 2.6 | 13 | -8 | -30 |  |  |  |  | 
38 | O=C(O)CCc1cn(-c2cccc(Cl)c2)nn1 | 10 | 10 | -4.9 | 21 |  |  |  |  | 
39 | CC(=O)Oc1ccccc1C(=O)O [ASPIRIN] |  |  |  |  |  | 37 | -11 | 29 | 5
40 | O=C(O)/C=C/c1cnn(-c2ccccc2)n1 | 13 | 14 | 20 | 42 |  |  |  |  | 
41 | O=C(O)CCc1cn(-c2cccc(F)c2)nn1 | -4.1 | 22 | -2.4 | -2 |  |  |  |  | 
42 | O=C(O)CCc1nnn(-c2cccc(Br)c2)n1 | 21 | 17 | 34 | 22 |  |  |  |  | 
43 | O=C(O)CCn1cc(-c2cccc(Cl)c2)nn1 | -1.4 | -1.1 | 3.5 | -8.2 |  |  |  |  | 
44 | O=C(O)CCn1nncc1-c1ccccc1 | 5 |  |  |  |  |  |  |  | 
45 | O=C(O)CCc1nc(-c2cccc(Cl)c2)n[nH]1 | 2.9 | 3 | 3 | 3 |  |  |  |  | 
46 | O=C(O)CCc1ncn(-c2ccccc2)n1 | 12 | 1.3 | -0.6 | -15 |  |  |  |  | 
47 | Cc1cccc(-c2cnn(CCC(=O)O)n2)c1 | -1.3 | 13 | 4.5 | 9.6 |  |  |  |  | 
48 | CCCCC1C(=O)N(c2ccccc2)N(c2ccccc2)C1=O [PHENYLBUTAZONE] | 28 | 33 | 39 | 36 |  |  |  |  | 
